Results on 31 compounds are retold here after ChEMBL document CHEMBL1770104, “Design, synthesis and antifungal activities of novel pyrrole alkaloid analogs” (Eur J Med Chem, 2011).

Converted amounts (≈) assume the structure as drawn.

The subject of test [1] is Mycosphaerella arachidis. Description: Antimicrobial activity against Cercospora arachidicola at 50 ug/mL by mycelium growth rate method. It counts as functional. An outline of the steps:
(§1)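 Mycelium growth-rate assay with anthranilamide and fenpiclonil as controls. Colony diameter is measured once the mycelia have grown completely, and the inhibition rate is calculated from the diameters by formula.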

The subject of test [2] is Fusarium graminearum. Description: Antimicrobial activity against Gibberella zeae at 50 ug/mL by mycelium growth rate method. It counts as functional. An outline of the steps: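 Mycelium growth rate assay with anthranilamide and fenpiclonil as controls. Once mycelia had grown completely, the mycelial diameter was measured and the inhibition rate was calculated from it by formula.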

The test system of test [3] is Alternaria solani. Description: Antimicrobial activity against Alternaria solani at 50 ug/mL by mycelium growth rate method. It counts as functional. The method in brief:
as §1

For test [4], the system named is Botryosphaeria berengeriana. Briefly: Antimicrobial activity against Physalospora piricola at 50 ug/mL by mycelium growth rate method. It counts as functional. An outline of the steps: as §1
In test [5] the test system is Fusarium. Briefly: Antimicrobial activity against Fusarium […] at 50 ug/mL by mycelium growth rate method. It counts as functional. The method in brief:
as §1

For test [6], the system named is Botryosphaeria berengeriana. Description: Antimicrobial activity against Physalospora piricola by mycelium growth rate method. It counts as functional, organism-based. An outline of the steps:
as §1

The test system of test [7] is Mycosphaerella arachidis. Briefly: Antimicrobial activity against Cercospora arachidicola by mycelium growth rate method. It counts as functional, organism-based. An outline of the steps:
as §1

Test [8] concerns Fusarium graminearum. Briefly: Antimicrobial activity against Gibberella zeae by mycelium growth rate method. It counts as functional, organism-based.
The test system of test [9] is Fusarium. Briefly: Antimicrobial activity against Fusarium […] by mycelium growth rate method. It counts as functional, organism-based. An outline of the steps: as §1
Test [10] deals with Alternaria solani. Description: Antimicrobial activity against Alternaria solani by mycelium growth rate method. It counts as functional, organism-based. An outline of the steps: as §1

Regarding `O=C(NOCc1ccc(F)cc1)c1ccc[nH]1`, the inhibition at 50 µg/mL was 12% with Mycosphaerella arachidis [1]; 7% in the test with Fusarium graminearum [2]; 0% with Alternaria solani [3]; 6.2% in [4]; 0% in the test with Fusarium [5].
As for `O=C(NOCc1ccc(Cl)cc1Cl)c1cc(Br)c(Br)[nH]1`, the inhibition at 50 µg/mL in the test with Mycosphaerella arachidis [1] was determined as 35.7%; in the test on Fusarium graminearum [2], 11.8%; with Alternaria solani [3], 21.1%; in [4] it was 33.3%; in the test with Fusarium [5], 33.3%.
Consider `NC(=O)c1ccccc1N` [ANTHRANILAMIDE], for which the inhibition at 50 µg/mL in the test on Mycosphaerella arachidis [1] turned out to be 52%; with Fusarium graminearum [2] it was 38%; in the test with Alternaria solani [3] it was 42.3%; in [4], 43.2%; in the test on Fusarium [5] it was 27.8%.
Taken in the same sequence, the figures for `O=C(NOCc1ccc(F)cc1)c1[nH]c(Br)c(Br)c1Br` were 28%, 15.5%, 19.2%, 18.5% and 8.3%.
For `COc1ccc(CONC(=O)c2cc(Br)c(Br)[nH]2)cc1OC`, the inhibition at 50 µg/mL in the test with Mycosphaerella arachidis [1] was 60%; in the test with Fusarium graminearum [2], 4.6%; in the test with Alternaria solani [3] it was 73.3%; in test [4] it was 50%; in the test on Fusarium [5], 41.2%.
With `O=C(NOCc1ccccc1Cl)c1cc(Br)c(Br)[nH]1`, the inhibition at 50 µg/mL came to 20% in the test with Mycosphaerella arachidis [1]; 13.6% in the test with Fusarium graminearum [2]; 19% in the test with Alternaria solani [3]; 13.4% in test [4]; 0% with Fusarium [5].
For `O=C(NOCc1cccc(Cl)c1)c1cc(Br)c(Br)[nH]1` the same measures were 80%, 17.4%, 66.7%, 38.9% and 47%.
Regarding `CO/C=C(/C(=O)OC)c1ccccc1CONC(=O)c1cc(Br)c(Br)[nH]1`, the inhibition at 50 µg/mL in the test with Mycosphaerella arachidis [1] is 26.7%; in the test with Fusarium graminearum [2], 0%; with Alternaria solani [3], 52.4%; in test [4], 13.6%; in the test with Fusarium [5] it was 6.7%.
`O=C(NOCc1ccc(Cl)nc1)c1cc(Br)c(Br)[nH]1`: the inhibition at 50 µg/mL amounted to 28.6% with Mycosphaerella arachidis [1]; 0% in the test on Fusarium graminearum [2]; 5.3% in the test with Alternaria solani [3]; 37% in test [4]; 23.8% in the test with Fusarium [5].
For `N#Cc1c[nH]cc1-c1cccc(Cl)c1Cl` [FENPICLONIL], the inhibition at 50 µg/mL in the test on Mycosphaerella arachidis [1] was 100%; in the test on Fusarium graminearum [2], 100%; in the test on Alternaria solani [3], 100%; in [4] it was 100%; in the test with Fusarium [5], 18%. For the same compound, the EC50 in test [6] was 0.8 mg/L (≈ 3.37 µM); with Mycosphaerella arachidis [7] it was 0.38 mg/L (≈ 1.6 µM); with Fusarium graminearum [8] it was 1.71 mg/L (≈ 7.21 µM); with Fusarium [9], over 50 mg/L; with Alternaria solani [10], 0.55 mg/L (≈ 2.32 µM).
Turning to `C#CCOc1ccc(CONC(=O)c2cc(Br)c(Br)[nH]2)cc1OC`, the inhibition at 50 µg/mL came to 56.3% in the test on Mycosphaerella arachidis [1]; 8.7% with Fusarium graminearum [2]; 64.9% in the test with Alternaria solani [3]; 90% in [4]; 47.1% with Fusarium [5]. Besides, the EC50 in test [6] is 9.78 mg/L (≈ 21.3 µM); in the test with Mycosphaerella arachidis [7], 24.4 mg/L (≈ 53.2 µM); in the test with Fusarium graminearum [8] it was over 50 mg/L; in the test on Fusarium [9], over 50 mg/L; with Alternaria solani [10], 20 mg/L (≈ 43.7 µM).
Consider `CO/C=C(/C(=O)OC)c1ccccc1CONC(=O)c1cc(Cl)c(Cl)[nH]1`, for which the inhibition at 50 µg/mL in the test on Mycosphaerella arachidis [1] stood at 40%; with Fusarium graminearum [2] it was 21.1%; with Alternaria solani [3] it was 42.3%; in [4], 24.7%; in the test on Fusarium [5], 8.3%.
Take `O=C(NOCc1ccc(Cl)c(Cl)c1)c1cc(Br)c(Br)[nH]1`: the inhibition at 50 µg/mL in the test with Mycosphaerella arachidis [1] amounted to 43.8%; in the test on Fusarium graminearum [2], 17.4%; in the test with Alternaria solani [3] it was 40%; in test [4], 27.8%; in the test with Fusarium [5], 23.5%.
For `O=C(NOCc1cccc(F)c1)c1cc(Br)c(Br)[nH]1` the same measures were 54%, 4.5%, 61.9%, 40.9% and 40.8%.
With `O=C(NOCc1ccc(F)cc1)c1cc(Cl)c(Cl)[nH]1`, the inhibition at 50 µg/mL was found to be 16% in the test on Mycosphaerella arachidis [1]; 19.5% in the test with Fusarium graminearum [2]; 30.8% with Alternaria solani [3]; 18.5% in test [4]; 22.2% with Fusarium [5].
In the case of `N#Cc1ccc(CONC(=O)c2cc(Br)c(Br)[nH]2)cc1`, the inhibition at 50 µg/mL in the test on Mycosphaerella arachidis [1] was 35%; in the test on Fusarium graminearum [2], 20.6%; in the test with Alternaria solani [3], 31.6%; in [4], 48.1%; in the test on Fusarium [5], 19%.
Regarding `O=C(NOCc1ccccc1F)c1cc(Br)c(Br)[nH]1`, the inhibition at 50 µg/mL in the test on Mycosphaerella arachidis [1] came to 50.3%; with Fusarium graminearum [2], 18.2%; in the test on Alternaria solani [3], 76.2%; in test [4] it was 27.3%; in the test on Fusarium [5], 41.2%.
Consider `C#CCOc1ccc(CONC(=O)c2[nH]c(Br)c(Br)c2Br)cc1OC`, for which the inhibition at 50 µg/mL came out at 33.3% in the test on Mycosphaerella arachidis [1]; 9.1% with Fusarium graminearum [2]; 11.8% in the test on Alternaria solani [3]; 25.8% in [4]; 22.2% in the test on Fusarium [5].
On to `C#CCOc1ccc(CONC(=O)c2ccc[nH]2)cc1OC`, for which the inhibition at 50 µg/mL in the test on Mycosphaerella arachidis [1] came out at 20%; in the test with Fusarium graminearum [2], 9.1%; in the test with Alternaria solani [3], 35.3%; in test [4] it was 100%; in the test on Fusarium [5], 16.7%. In addition, the EC50 in test [6] was 4.5 mg/L (≈ 15 µM); in the test on Mycosphaerella arachidis [7], over 50 mg/L; in the test with Fusarium graminearum [8], over 50 mg/L; in the test on Fusarium [9], over 50 mg/L; in the test with Alternaria solani [10] it was over 50 mg/L.
As to `O=C(NOCc1ccc(Br)cc1)c1cc(Br)c(Br)[nH]1`, the inhibition at 50 µg/mL turned out to be 50% in the test with Mycosphaerella arachidis [1]; 2.9% in the test with Fusarium graminearum [2]; 31.6% in the test on Alternaria solani [3]; 33.3% in test [4]; 4.8% in the test with Fusarium [5].
Taken in the same sequence, the figures for `C#CCOc1ccc(CON(C)C(=O)c2cccn2C)cc1OC` were 7.7%, 20%, 16.7%, 6% and 31.6%.
In the case of `CO/C=C(/C(=O)OC)c1ccccc1CONC(=O)c1[nH]c(Br)c(Br)c1Br`, the inhibition at 50 µg/mL with Mycosphaerella arachidis [1] is 26.7%; in the test on Fusarium graminearum [2], 13.6%; with Alternaria solani [3], 5.9%; in test [4], 25%; with Fusarium [5] it was 27.8%.
Taken in the same sequence, the figures for `C#CCOc1ccc(CONC(=O)c2cc(Cl)c(Cl)[nH]2)cc1OC` were 44%, 21.1%, 42.3%, 6.2% and 0%.
Take `O=C(NOCc1ccc([N+](=O)[O-])cc1)c1cc(Br)c(Br)[nH]1`: the inhibition at 50 µg/mL amounted to 18.8% in the test with Mycosphaerella arachidis [1]; 13% with Fusarium graminearum [2]; 26.7% with Alternaria solani [3]; 16.7% in test [4]; 17.6% with Fusarium [5].
On to `N#Cc1ccccc1CONC(=O)c1cc(Br)c(Br)[nH]1`, for which the inhibition at 50 µg/mL with Mycosphaerella arachidis [1] is 14.3%; in the test on Fusarium graminearum [2], 14.7%; in the test on Alternaria solani [3], 10.5%; in [4] it was 14.8%; in the test with Fusarium [5], 14%.
On to `O=C(NOCc1ccc2c(c1)OCO2)c1cc(Br)c(Br)[nH]1`, for which the inhibition at 50 µg/mL in the test on Mycosphaerella arachidis [1] turned out to be 75%; with Fusarium graminearum [2], 14.7%; in the test with Alternaria solani [3], 31.6%; in test [4], 18.5%; in the test with Fusarium [5], 23.8%.
For `N#Cc1cccc(CONC(=O)c2cc(Br)c(Br)[nH]2)c1`, the inhibition at 50 µg/mL in the test with Mycosphaerella arachidis [1] amounted to 35.7%; in the test with Fusarium graminearum [2], 8.8%; in the test on Alternaria solani [3], 21.1%; in test [4] it was 25.3%; with Fusarium [5], 18%.
As for `O=C(NOCc1ccccc1)c1cc(Br)c(Br)[nH]1`, the inhibition at 50 µg/mL with Mycosphaerella arachidis [1] stood at 53.3%; with Fusarium graminearum [2], 9.1%; in the test with Alternaria solani [3] it was 66.7%; in test [4], 40.9%; in the test on Fusarium [5] it was 40%.
Taken in the same sequence, the figures for `O=C(NOCc1ccc(F)cc1)c1cc(Br)c(Br)[nH]1` were 62.5%, 21.7%, 66.5%, 55.1% and 58%.
As to `C#CCOc1ccc(CON(C)C(=O)c2ccc[nH]2)cc1OC`, the inhibition at 50 µg/mL turned out to be 19.2% in the test on Mycosphaerella arachidis [1]; 0% with Fusarium graminearum [2]; 13.3% in the test with Alternaria solani [3]; 5.8% in [4]; 31.6% in the test with Fusarium [5].
On to `CO/C=C(/C(=O)OC)c1ccccc1CONC(=O)c1ccc[nH]1`, for which the inhibition at 50 µg/mL in the test on Mycosphaerella arachidis [1] was determined as 13.3%; in the test with Fusarium graminearum [2], 8.5%; in the test on Alternaria solani [3], 0%; in [4] it was 16.1%; in the test with Fusarium [5] it was 0%.

In general, inhibition refers to the drop in the measured response relative to a control, in per cent. Read a high inhibition as a strong effect. The EC50 is the concentration at which the effect is half-maximal. A low value points to greater potency.
